Measured values gathered from unrelated publications.
Compare with care: the assays were run in different laboratories.
Organism: Pseudomonas aeruginosa
Effect on: microbial growth

SMILES | test | test system | setting | MIC
Cc1cc(O)cc(Nc2nnc(-c3n[nH]c4ccc(C)cc34)s2)c1 | – | ATCC27853 | – | 147 µg/mL
C[C@H]1COc2c(N3CCN(C)CC3)c(F)cc3c(=O)c(C(=O)O)cn1c23 | – | ATCC27853 | drug-resistant strain | 1 µg/mL
CN(C)[C@@H]1C(O)=C(C(N)=O)C(=O)[C@@]2(O)C(O)=C3C(=O)c4c(O)cccc4[C@@](C)(O)[C@H]3C[C@@H]12 | broth dilution | ATCC27853 | – | 16 µg/mL
CCCCCCCCCCCC[N+](C)(C)Cc1ccccc1 | – | PAO1 | – | 250 µM
COc1ccc2ccc(O)c(/C=N/[C@H]3CCCC[C@H]3/N=C/c3c(O)cccc3F)c2c1 | broth dilution | – | clinical isolate | > 40 µM
[H]/N=C(/N)N[C@H]1[C@H](O)[C@@H](O)[C@H](O[C@@H]2O[C@@H](C)[C@](O)(C=O)[C@H]2O[C@@H]2O[C@@H](CO)[C@H](O)[C@@H](O)[C@@H]2NC)[C@@H](N/C(N)=N\[H])[C@@H]1O | broth dilution | ATCC27 ATCC27853 | – | 20 µg/mL
CCCCCCC#Cc1cncc(-c2nnc(SCc3cc(C(F)(F)F)cc(C(F)(F)F)c3)n2CCCN)c1 | broth dilution | DSM1128 | – | > 64 µg/mL
CC1(C)S[C@@H]2[C@H](NC(=O)[C@H](N)c3ccc(O)cc3)C(=O)N2[C@H]1C(=O)O | broth dilution | ATCC27853 | – | > 64 µg/mL
Cc1ccc2[nH]nc(-c3nnc(Nc4ccc(C(F)(F)F)cc4)s3)c2c1 | – | ATCC27853 | – | 126 µg/mL
COc1ccc2ccc(O)c(/C=N/[C@H]3CCCC[C@H]3/N=C/c3ccc(OCCN4CCCCC4)cc3O)c2c1 | broth dilution | – | – | > 40 µM
[H]/N=C(\N/C(=N/[H])NCCCCCCNC(=N)NC(=N)Nc1ccc(Cl)cc1)Nc1ccc(Cl)cc1 | – | PAO1 | – | 8 µM
COc1ccc2ccc(O)c(/C=N/[C@H]3CCCC[C@H]3/N=C/c3ccc(-c4ccccc4)cc3O)c2c1 | broth dilution | – | clinical isolate | > 40 µM
CCCCCCC#Cc1cncc(-c2nnc(SCc3ccc(Cl)cc3)n2CCCN)c1 | broth dilution | DSM1128 | – | > 64 µg/mL
Cc1ccc2[nH]nc(-c3nnc(Nc4ccc(Cl)cc4)s3)c2c1 | – | ATCC27853 | – | 119 µg/mL
CCCCCCC#Cc1cncc(-c2nnc(SCc3cc([N+](=O)[O-])cc([N+](=O)[O-])c3)n2CCCN)c1 | broth dilution | DSM1128 | – | > 64 µg/mL
OB1OCc2cc(F)ccc21 | broth dilution | – | – | 128 µg/mL
Cc1ccc2[nH]nc(-c3nnc(Nc4ccc(Br)cc4)s3)c2c1 | – | ATCC27853 | – | 243 µg/mL
CC1(C)S[C@@H]2[C@H](NC(=O)[C@H](N)c3ccccc3)C(=O)N2[C@H]1C(=O)O | broth dilution | ATCC27853 | – | 64 µg/mL
Cc1ccc2[nH]nc(-c3nnc(Nc4ccc(Cl)c(Cl)c4)s3)c2c1 | – | ATCC27853 | – | 121 µg/mL
CCCCCCC#Cc1cncc(-c2nnc(SCc3ccc([N+](=O)[O-])cc3)n2CCCN)c1 | broth dilution | DSM1128 | – | > 64 µg/mL
CC[C@H]1OC(=O)[C@H](C)[C@@H](O[C@H]2C[C@@](C)(OC)[C@@H](O)[C@H](C)O2)[C@H](C)[C@@H](O[C@@H]2O[C@H](C)C[C@H](N(C)C)[C@H]2O)[C@](C)(O)C[C@@H](C)CN(C)[C@H](C)[C@@H](O)[C@]1(C)O | broth dilution | ATCC27853 | – | 32 µg/mL
Cc1ccc2[nH]nc(-c3nnc(Nc4ccc(C)c(C)c4)s3)c2c1 | – | ATCC27853 | – | 108 µg/mL
